Activity calls are given as the source filed them. The calls are words filed in the database; no cut-off is given here.

The target of this assay is T1, Protein deacetylase HDAC6 (Homo sapiens) (UniProt Q9UBN7).
T1 sequence (whole entry): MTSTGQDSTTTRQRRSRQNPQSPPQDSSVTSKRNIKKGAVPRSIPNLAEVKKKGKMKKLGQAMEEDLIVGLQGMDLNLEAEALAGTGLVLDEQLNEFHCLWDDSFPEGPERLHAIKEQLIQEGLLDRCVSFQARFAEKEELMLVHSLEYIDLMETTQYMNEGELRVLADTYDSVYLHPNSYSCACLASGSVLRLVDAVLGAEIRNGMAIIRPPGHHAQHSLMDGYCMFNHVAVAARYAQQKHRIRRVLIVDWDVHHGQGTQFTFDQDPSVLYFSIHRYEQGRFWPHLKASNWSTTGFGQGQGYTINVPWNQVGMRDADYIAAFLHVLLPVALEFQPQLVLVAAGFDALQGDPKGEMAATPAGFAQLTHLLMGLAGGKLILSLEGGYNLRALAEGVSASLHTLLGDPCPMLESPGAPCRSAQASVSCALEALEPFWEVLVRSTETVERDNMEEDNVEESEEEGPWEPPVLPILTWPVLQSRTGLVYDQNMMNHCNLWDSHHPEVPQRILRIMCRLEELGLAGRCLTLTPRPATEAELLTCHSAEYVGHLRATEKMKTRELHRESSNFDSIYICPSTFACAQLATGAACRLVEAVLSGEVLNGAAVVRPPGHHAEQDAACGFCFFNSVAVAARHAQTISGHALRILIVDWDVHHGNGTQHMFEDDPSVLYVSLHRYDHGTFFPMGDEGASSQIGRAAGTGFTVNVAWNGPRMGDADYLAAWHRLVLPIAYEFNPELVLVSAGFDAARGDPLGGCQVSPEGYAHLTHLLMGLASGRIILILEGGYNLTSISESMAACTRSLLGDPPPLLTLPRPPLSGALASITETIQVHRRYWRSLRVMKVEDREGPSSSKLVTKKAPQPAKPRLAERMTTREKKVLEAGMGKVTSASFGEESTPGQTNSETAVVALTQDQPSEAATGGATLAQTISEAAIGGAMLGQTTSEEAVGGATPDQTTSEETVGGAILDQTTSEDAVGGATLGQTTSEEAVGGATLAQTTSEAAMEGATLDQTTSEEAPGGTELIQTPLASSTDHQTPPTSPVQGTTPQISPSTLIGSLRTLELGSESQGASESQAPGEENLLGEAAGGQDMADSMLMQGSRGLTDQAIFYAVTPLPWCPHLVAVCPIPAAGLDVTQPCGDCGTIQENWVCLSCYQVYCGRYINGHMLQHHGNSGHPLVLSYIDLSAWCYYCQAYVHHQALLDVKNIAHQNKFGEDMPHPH
The experiment in a line: Irreversible inhibition of N-terminal GST tagged human recombinant HDAC6 (1 to 1215 residues) expressed in Sf9 insect cells using Z-Lys(Ac)-AMC as fluorogenic substrate at 6.5 uM preincubated for 1 hr followed by 100-fold dilution and substrate addition measured every 0.5 mins for 60 mins by microplate reader analysis. The essentials: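 It was then diluted 100-fold in buffer or in inhibitor at the original concentration. Finals were 220 pg/μL enzyme, 93 μM ZMAL and 20 ng/μL trypsin. AMC release was read every 0.5 min for 60 min at 37 °C; triplicates.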

In the case of `FC(F)(F)c1nnc(-c2cnc(NCc3ccccc3)nc2)o1`, the inhibition result was “inactive”.

Source of the values: ChEMBL document CHEMBL5365542, “Difluoromethyl-1,3,4-oxadiazoles Are Selective, Mechanism-Based, and Essentially Irreversible Inhibitors of Histone Deacetylase 6” (J Med Chem, 2023).
